Reference: ChEMBL document CHEMBL1143182, “Design and synthesis of DPP-IV inhibitors lacking the electrophilic nitrile group” (Bioorg Med Chem, 2008)
The source made the active and inactive calls. No cut-off for these calls is given here.

Columns and labels:
Rattus norvegicus [1] = experiment: Inhibition of DPP4 in Sprague-Dawley rat plasma at 3 mg/kg, po after 9 hrs; type: functional
Rattus norvegicus [2] = experiment: Inhibition of DPP4 in Sprague-Dawley rat plasma at 3 mg/kg, po after 30 mins; type: functional; details: 0.5 h
Dipeptidyl peptidase 4 = Dipeptidyl peptidase 4 (Rattus norvegicus, UniProt P14740); experiment: Inhibition of DPP4 in rat plasma by fluorescence assay; type: cell-free
Chain of Dipeptidyl peptidase 4 (P14740 whole entry): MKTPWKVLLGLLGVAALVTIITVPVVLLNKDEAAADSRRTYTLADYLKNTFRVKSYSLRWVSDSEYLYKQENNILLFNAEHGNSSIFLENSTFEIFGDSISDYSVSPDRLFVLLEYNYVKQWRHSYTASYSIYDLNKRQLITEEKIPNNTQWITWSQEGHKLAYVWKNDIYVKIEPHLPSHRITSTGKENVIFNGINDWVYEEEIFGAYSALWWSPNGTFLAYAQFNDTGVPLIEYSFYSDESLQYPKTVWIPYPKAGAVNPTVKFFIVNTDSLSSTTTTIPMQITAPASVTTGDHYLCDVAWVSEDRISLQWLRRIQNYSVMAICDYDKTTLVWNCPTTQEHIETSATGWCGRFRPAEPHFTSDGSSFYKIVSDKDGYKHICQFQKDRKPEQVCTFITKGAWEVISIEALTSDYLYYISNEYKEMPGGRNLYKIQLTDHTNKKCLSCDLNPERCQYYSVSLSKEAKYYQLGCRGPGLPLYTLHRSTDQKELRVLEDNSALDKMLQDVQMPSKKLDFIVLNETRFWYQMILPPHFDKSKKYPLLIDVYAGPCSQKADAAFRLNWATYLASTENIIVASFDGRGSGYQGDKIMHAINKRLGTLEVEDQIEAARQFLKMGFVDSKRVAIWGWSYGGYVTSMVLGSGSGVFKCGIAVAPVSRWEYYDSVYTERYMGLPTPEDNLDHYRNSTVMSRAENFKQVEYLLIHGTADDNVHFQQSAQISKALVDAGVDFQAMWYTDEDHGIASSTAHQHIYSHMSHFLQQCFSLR

Rattus norvegicus [3] = organism: Rattus norvegicus; experiment: Reduction in plasma glucose level in Sprague-Dawley rat by oral glucose tolerance test; type: functional, organism-based
How it was run: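 Male SD rats (400–460 g) fasted at least 20 h, dosed orally with 0.1, 0.3 or 1 mg/kg in 0.5% methyl cellulose (vehicle control) at −30 min. Oral glucose 1 g/kg at 0 min. Tail-vein blood at −5, 5, 10, 15, 30, 60, 120 min; plasma glucose by glucose oxidase peroxidase dye method.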

| SMILES | IC50 (Dipeptidyl peptidase 4) [nM] | inhibition in vivo at 3 mg/kg (Rattus norvegicus [1]) [%] | inhibition in vivo at 3 mg/kg (Rattus norvegicus [2]) [%] | Activity (Rattus norvegicus [3]) |
| --- | --- | --- | --- | --- |
| Cc1cnc(N2CCN(C(=O)[C@@H]3CN[C@H](C(=O)N4CCCC4)C3)CC2)s1 | 320 | – | – | – |
| CCCc1nsc(N2CCN(C(=O)[C@@H]3CN[C@H](C(=O)N4CCCC4)C3)CC2)n1 | 110 | 48 | 81 | – |
| CCc1nsc(N2CCN(C(=O)[C@@H]3CN[C@H](C(=O)N4CCCC4)C3)CC2)n1 | 120 | 47 | 80 | – |
| Cc1nsc(N2CCCN(C(=O)[C@@H]3CN[C@H](C(=O)N4CCCC4)C3)CC2)n1 | 760 | – | – | – |
| O=C([C@@H]1CN[C@H](C(=O)N2CCCC2)C1)N1CCN(c2nc(-c3ccccc3)ns2)CC1 | 150 | 11 | 64 | – |
| Cc1nsc(C2CCN(C(=O)[C@@H]3CN[C@H](C(=O)N4CCCC4)C3)CC2)n1 | 450 | – | – | – |
| CC(C)c1nsc(N2CCN(C(=O)[C@@H]3CN[C@H](C(=O)N4CCCC4)C3)CC2)n1 | 190 | 43 | 85 | – |
| Cc1cc(N2CCN(C(=O)[C@@H]3CN[C@H](C(=O)N4CCCC4)C3)CC2)sn1 | 240 | – | – | – |
| Cc1nc(N2CCN(C(=O)[C@@H]3CN[C@H](C(=O)N4CCCC4)C3)CC2)no1 | 960 | – | – | – |
| O=C([C@@H]1CN[C@H](C(=O)N2CCCC2)C1)N1CCN(c2nc(C(F)(F)F)ns2)CC1 | 140 | 54 | 91 | – |
| Cc1nc(N2CCN(C(=O)[C@@H]3CN[C@H](C(=O)N4CCCC4)C3)CC2)sc1C | 510 | – | – | – |
| Cc1ncc(N2CCN(C(=O)[C@@H]3CN[C@H](C(=O)N4CCCC4)C3)CC2)s1 | 340 | – | – | – |

The next compounds have a lower IC50 (Dipeptidyl peptidase 4) than those just listed; values first:

| IC50 (Dipeptidyl peptidase 4) [nM] | SMILES | inhibition in vivo at 3 mg/kg (Rattus norvegicus [1]) [%] | inhibition in vivo at 3 mg/kg (Rattus norvegicus [2]) [%] | Activity (Rattus norvegicus [3]) |
| --- | --- | --- | --- | --- |
| 76 | Cc1nsc(N2CCN(C(=O)[C@@H]3CN[C@H](C(=O)N4CCSC4)C3)CC2)n1 | 75 | 91 | – |
| 69 | Cc1nsc(N2CCN(C(=O)[C@H]3C[C@@H](C(=O)N4CCCC4)N[C@H]3C)CC2)n1 | 74 | 89 | – |
| 60 | Cc1nsc(N2CCN(C(=O)[C@H]3C[C@@H](C(=O)N4CCSC4)N[C@H]3C)CC2)n1 | 72 | 95 | Active |
| 58 | Cc1nsc(N2CCN(C(=O)[C@@H]3CN[C@H](C(=O)N4CCCC4)C3)CC2)n1 | 53 | 84 | – |
| 49 | COCc1nsc(N2CCN(C(=O)[C@@H]3CN[C@H](C(=O)N4CCCC4)C3)CC2)n1 | 41 | 52 | – |
| 45 | O=C([C@@H]1CN[C@H](C(=O)N2CCCC2)C1)N1CCN(c2ncns2)CC1 | 56 | 85 | – |
